Published values collected from several papers.
Lines come from different studies, so protocols differ.
tspO: tspO (Cereibacter sphaeroides, UniProt Q9RFC8)
TMEM97: Sigma intracellular receptor 2 (TMEM97, Homo sapiens, UniProt Q5BJF2)
Serine protease HTRA1 S328A: Serine protease HTRA1 (Homo sapiens, UniProt Q92743, S328A)

SMILES	target	test	setting	quantity	value
COc1ncccc1-c1cnn2ccc(N3CCN(C(=O)OC(C)C)CC3)nc12	Acetylcholine receptor subunit alpha (CHRNA1, Homo sapiens, UniProt P02708)	ion current, inhibitor		IC50	12 µM
C=CC1=C(C)/C(=C/c2[nH]c(Cc3[nH]c(/C=C4\NC(=O)C(C)=C4C=C)c(C)c3CCC(=O)O)c(CCC(=O)O)c2C)NC1=O	tspO	binding, fluorescence		Kd	4.7 µM
OCCN1CCN(CCCN2c3ccccc3C=Cc3ccccc32)CC1	TMEM97	ligand displacement, radioligand		Ki	0.126 µM
NC[C@@H]1[C@H]2CN3C(=O)c4cccn4[C@@H]4NC(N)=N[C@@]43[C@@H]2[C@]2(N=C(N)N[C@H]2O)[C@H]1Cl (racemic)	Proteasome subunit beta type-8, chymotrypsin-like site (PSMB8, Homo sapiens, UniProt P28062)	enzyme activity, inhibitor		IC50	4.8 µM
CC[C@H](C)[C@H](NC(=O)[C@H](Cc1ccccc1)NC(=O)[C@H](CC(=O)O)NC(=O)[C@H](CCCNC(=N)N)NC(=O)[C@@H](NC(=O)[C@H](C)NC(=O)[C@H](CC(C)C)NC(=O)[C@H](CC(N)=O)NC(=O)[C@H](CC(=O)O)NC(=O)[C@H](CC(C)C)NC(=O)[C@@H](NC(=O)[C@@H](NC(=O)[C@H](CO)NC(=O)[C@H](CCSC)NC(=O)[C@H](CCC(=O)O)NC(=O)[C@H](CC(=O)O)NC(=O)[C@H](CO)NC(=O)[C@H](Cc1ccccc1)NC(=O)[C@H](CO)NC(=O)CNC(=O)[C@H](CC(=O)O)NC(=O)[C@H](C)NC(=O)[C@@H](N)Cc1c[nH]cn1)[C@@H](C)O)[C@@H](C)CC)[C@@H](C)O)C(=O)N[C@@H](CC(N)=O)C(=O)N[C@@H](Cc1c[nH]c2ccccc12)C(=O)N[C@@H](CC(C)C)C(=O)N[C@H](C(=O)N[C@@H](CCC(N)=O)C(=O)N[C@H](C(=O)N[C@@H](CCCCN)C(=O)N[C@H](C(=O)N[C@H](C(=O)N[C@@H](CC(=O)O)C(=O)O)[C@@H](C)O)[C@@H](C)CC)[C@@H](C)O)[C@@H](C)CC	Glucagon receptor (GCGR, Homo sapiens, UniProt P47871)	reporter gene, agonist, luciferase		EC50	> 1 µM
CC(C)C[C@H](NC(=O)[C@H](Cc1ccccc1)NC(=O)c1cnccn1)B(O)O	Serine protease HTRA2, mitochondrial (HTRA2, Homo sapiens, UniProt O43464)	enzyme activity, inhibitor		IC50	> 33 µM
CC[C@@H]1SC2(CCN(C)CC2)NC1=O	Muscarinic acetylcholine receptor M3 (CHRM3, Homo sapiens, UniProt P20309)	calcium signal, agonist		EC50	0.0328 µM
CC[C@H](C)[C@H](NC(=O)[C@H](C)NC(=O)[C@H](CCCNC(=N)N)NC(=O)[C@H](CC(C)C)NC(=O)[C@@H](N)Cc1ccccc1)C(=O)N[C@@H](CCCNC(=N)N)C(=O)N1CCC[C@H]1C(=O)N[C@@H](CCCCN)C(=O)O	B1 bradykinin receptor (Rattus norvegicus, UniProt P97583)	ligand displacement, radioligand	cell membranes	IC50	0.74 µM
CC[C@H](C)[C@H](NC(=O)[C@H](Cc1c[nH]c2ccccc12)NC(=O)[C@H](C)NC(=O)[C@H](C)NC(=O)[C@H](Cc1ccc(O)cc1)NC(=O)[C@@H](N)CO)C(=O)N[C@@H](CC(=O)O)C(=O)N[C@H](C(=O)N[C@@H](CCC(=O)O)C(=O)N[C@@H](CC(=O)O)C(=O)N[C@@H](CC(C)C)C(=O)O)C(C)C	Serine protease HTRA1 S328A	binding, ITC	pH 8	Kd	34 µM
CCCN(CCC)CCc1ccc(OC)c(OCCc2ccccc2)c1	TMEM97	ligand displacement, radioligand		Ki	0.0827 µM
CC(C)C[C@H](NC(=O)CNC(=O)[C@H](C)NC(=O)c1ccc(S(=O)(=O)NC[C@H]2O[C@@H](C)[C@@H](O)[C@@H](O)[C@@H]2O)cc1)C(=O)N[C@@H](C)C(=O)N[C@H]1CCN(c2cc3c(cc2F)c(=O)c(C(=O)O)cn3C2CC2)C1	Fucose-binding lectin PA-IIL (lecB, Pseudomonas aeruginosa, UniProt Q9HYN5)	ligand displacement, FP		Ki	1.43 µM
Cc1cc2c(C(C)C)c(O)c(O)c(C=O)c2c(O)c1-c1c(C)cc2c(C(C)C)c(O)c(O)c(C=O)c2c1O	tspO	binding, fluorescence		Kd	6 µM
CN(C)CCOC(C)(c1ccccc1)c1ccccn1 (stereo not drawn)	TMEM97	ligand displacement, radioligand		Ki	> 10 µM
CC(C)C[C@H](NC(=O)[C@H](CC(=O)O)NC(=O)[C@H](CC(=O)O)NC(=O)[C@H](CC(=O)O)NC(=O)[C@@H](NC(=O)[C@H](Cc1c[nH]c2ccccc12)NC(=O)[C@@H](N)CCC(=O)O)[C@@H](C)O)C(=O)N[C@@H](CO)C(=O)N[C@H](C(=O)N[C@@H](CC(C)C)C(=O)N[C@@H](C)C(=O)O)C(C)C	Serine protease HTRA1 S328A	binding, ITC	pH 8	Kd	20.5 µM
CC(C)(C)[C@]1(O)CCN2C[C@@H]3c4ccccc4CCc4cccc(c43)[C@H]2C1	TMEM97	ligand displacement, radioligand		Ki	4.79 µM
COc1cc(C(=O)N2CC[C@@H](O)[C@@H](N)C2)cc2nc(-c3cc4ccccc4n3CC3CC3)n(C)c12	Prostaglandin G/H synthase 2 (PTGS2, Homo sapiens, UniProt P35354)	enzyme activity, inhibitor		IC50	> 100 µM
CC(C)C[C@H](NC(=O)[C@H](CC(=O)O)NC(=O)[C@H](CC(=O)O)NC(=O)[C@H](CC(=O)O)NC(=O)[C@@H](NC(=O)[C@H](Cc1c[nH]c2ccccc12)NC(=O)[C@@H](N)CCC(=O)O)[C@@H](C)O)C(=O)N[C@@H](CO)C(=O)N[C@H](C(=O)N[C@@H](CC(=O)O)C(=O)N[C@@H](C)C(=O)O)C(C)C	Serine protease HTRA1 S328A	binding, ITC	pH 8	Kd	25.6 µM
Cc1cccc(CN2CCN(C(c3ccccc3)c3ccc(Cl)cc3)CC2)c1 (stereo not drawn)	TMEM97	ligand displacement, radioligand		Ki	> 10 µM
